Results reported in ChEMBL document CHEMBL1140069, “In vitro antifungal activity of polyfunctionalized 2-(hetero)arylquinolines prepared through imino Diels-Alder reactions” (2008).
In brackets after ≈: the same amount, converted by molar mass.

How the values were obtained:
Assay type in all cases: functional
Trichophyton rubrum [1] = assay: Antifungal activity against Trichophyton rubrum C137 isolate; conditions: read-out: MIC100
Nannizzia gypsea = assay: Antifungal activity against Microsporum gypseum C115 after 48 hrs by broth microdilution technique
Summary of the method: (§1)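 CLSI broth microdilution: M-27 A2 for yeasts and M-38 A for filamentous fungi. Medium is RPMI-1640 buffered to pH 7.0 with MOPS. Compound is diluted twofold from 250 to 0.98, final DMSO ≤2%. Inoculum is 1–5 × 10³ CFU/mL. Plates are incubated at 35 °C in a moist, dark chamber and read visually at 48 h. MIC100 is the lowest concentration giving total growth inhibition versus drug-free control.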

Trichophyton rubrum [2] = assay: Antifungal activity against Trichophyton rubrum C133 isolate; conditions: read-out: MIC100
Trichophyton rubrum [3] = assay: Antifungal activity against Trichophyton rubrum C136 isolate; conditions: read-out: MIC100
[4] = test system: Trichophyton mentagrophytes; assay: Antifungal activity against Trichophyton mentagrophytes C132 isolate; conditions: read-out: MIC100
[5] = test system: Trichophyton mentagrophytes; assay: Antifungal activity against Trichophyton mentagrophytes C131 isolate; conditions: read-out: MIC100
[6] = test system: Trichophyton mentagrophytes; assay: Antifungal activity against Trichophyton mentagrophytes ATCC 9972 after 48 hrs by broth microdilution technique; conditions: ATCC 9972, 48 h; summary of the method: as §1
Trichophyton rubrum [7] = assay: Antifungal activity against Trichophyton rubrum C135 isolate; conditions: read-out: MIC100
Aspergillus flavus = assay: Antifungal activity against Aspergillus flavus ATCC 9170 after 48 hrs by broth microdilution technique; conditions: ATCC 9170, 48 h; summary of the method: as §1
[8] = test system: Trichophyton mentagrophytes; assay: Antifungal activity against Trichophyton mentagrophytes C943 isolate; conditions: read-out: MIC100
Trichophyton rubrum [9] = assay: Antifungal activity against Trichophyton rubrum C110 after 48 hrs by broth microdilution technique; summary of the method: as §1
Aspergillus niger = assay: Antifungal activity against Aspergillus niger ATCC 9029 after 48 hrs by broth microdilution technique; conditions: ATCC 9029, 48 h; summary of the method: as §1
Saccharomyces cerevisiae = assay: Antifungal activity against Saccharomyces cerevisiae ATCC 9763 after 48 hrs by broth microdilution technique; conditions: ATCC 9763, 48 h; summary of the method: as §1
Cryptococcus neoformans [10] = assay: Antifungal activity against Cryptococcus neoformans ATCC 32264 after 48 hrs by broth microdilution technique; conditions: ATCC 32264, 48 h; summary of the method: as §1
Aspergillus fumigatus = assay: Antifungal activity against Aspergillus fumigatus ATTC 26934 after 48 hrs by broth microdilution technique; summary of the method: as §1
[11] = test system: Trichophyton mentagrophytes; assay: Antifungal activity against Trichophyton mentagrophytes C364 isolate; conditions: read-out: MIC100
[12] = test system: Trichophyton mentagrophytes; assay: Antifungal activity against Trichophyton mentagrophytes C539 isolate; conditions: read-out: MIC100
Candida albicans [13] = assay: Antifungal activity against Candida albicans ATCC 10231 after 48 hrs by broth microdilution technique; conditions: ATCC 10231, 48 h; summary of the method: as §1
Candida tropicalis = assay: Antimicrobial activity against Candida tropicalis C131 isolate at 6.25 ug/ml after 24 hrs
Summary of the method: (§2)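 Percent growth inhibition in 96-well microplates. Compound stocks in DMSO (≤2%) were diluted in RPMI-1640 to final 100–6.25 µg/mL, and 100 µL inoculum was added (final 200 µL). Controls were a growth well (inoculum with matching DMSO, no compound) and a sterility well (no inoculum). Inhibition was calculated against growth and sterility wells.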

Nakaseomyces glabratus = assay: Antimicrobial activity against Candida glabrata C115 isolate at 6.25 ug/ml after 24 hrs; summary of the method: as §2
Cryptococcus neoformans [14] = assay: Antimicrobial activity against Cryptococcus neoformans IM 042074 isolate at 6.25 ug/ml after 48 hrs; summary of the method: as §2
Cryptococcus neoformans [15] = assay: Antimicrobial activity against Cryptococcus neoformans IM 031706 isolate at 6.25 ug/ml after 48 hrs; summary of the method: as §2
Candida albicans [16] = assay: Antimicrobial activity against Candida albicans C126 isolate at 6.25 ug/ml after 24 hrs
Summary of the method: (§3)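 Growth-inhibition microplate test. Strains are grown on Sabouraud-chloramphenicol agar for 48 h at 30 °C, and inoculum is added to RPMI-1640 containing compound at a final 100–6.25, with DMSO ≤2%. Each strain has a growth control (same DMSO, no compound) and a sterility control.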

Candida albicans [17] = assay: Antimicrobial activity against Candida albicans ATCC 10231 at 6.25 ug/ml after 24 hrs; conditions: ATCC 10231, 24 h; summary of the method: as §3
Cryptococcus neoformans [18] = assay: Antimicrobial activity against Cryptococcus neoformans ATCC 32264 at 6.25 ug/ml after 48 hrs; conditions: ATCC 32264, 48 h; summary of the method: as §2
Cryptococcus neoformans [19] = assay: Antimicrobial activity against Cryptococcus neoformans IM 00319 isolate at 6.25 ug/ml after 48 hrs; summary of the method: as §2
Candida albicans [20] = assay: Antimicrobial activity against Candida albicans C129 isolate at 6.25 ug/ml after 24 hrs; summary of the method: as §3
Cryptococcus neoformans [21] = assay: Antimicrobial activity against Cryptococcus neoformans IM 983036 isolate at 6.25 ug/ml after 48 hrs
Summary of the method: (§4)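 Clinical Cryptococcus isolates kept on Sabouraud-dextrose agar slopes; inoculum 1–5 × 10³ CFU/mL. Quinoline DMSO stocks were diluted in RPMI-1640 to final 100–6.25 µg/mL, with DMSO ≤2%. An equal volume of inoculum was added (200 µL per well). Run in triplicate.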

Cryptococcus neoformans [22] = assay: Antimicrobial activity against Cryptococcus neoformans IM 961951 isolate at 6.25 ug/ml after 48 hrs; summary of the method: as §4
Candida albicans [23] = assay: Antimicrobial activity against Candida albicans C127 isolate at 6.25 ug/ml after 24 hrs; conditions: C127, 24 h; summary of the method: as §3
Cryptococcus neoformans [24] = assay: Antimicrobial activity against Cryptococcus neoformans IM 052470 isolate at 6.25 ug/ml after 48 hrs; summary of the method: as §2
Candida parapsilosis = assay: Antimicrobial activity against Candida parapsilosis C124 isolate at 6.25 ug/ml after 24 hrs; conditions: Lodderomyces parapsilosis; summary of the method: as §2
Cryptococcus neoformans [25] = assay: Antimicrobial activity against Cryptococcus neoformans IM 972724 isolate at 6.25 ug/ml after 48 hrs; summary of the method: as §4
Cryptococcus neoformans [26] = assay: Antimicrobial activity against Cryptococcus neoformans IM 983040 isolate at 6.25 ug/ml after 48 hrs; summary of the method: as §4
Cryptococcus neoformans [27] = assay: Antimicrobial activity against Cryptococcus neoformans IM 031631 isolate at 6.25 ug/ml after 48 hrs; summary of the method: as §2
Pichia kudriavzevii = assay: Antimicrobial activity against Candida krusei C117 isolate at 6.25 ug/ml after 24 hrs; summary of the method: as §2
Cryptococcus neoformans [28] = assay: Antimicrobial activity against Cryptococcus neoformans IM 972751 isolate at 6.25 ug/ml after 48 hrs; summary of the method: as §4
Candida albicans [29] = assay: Antimicrobial activity against Candida albicans C130 isolate at 6.25 ug/ml after 24 hrs; summary of the method: as §3
Candida albicans [30] = assay: Antimicrobial activity against Candida albicans C128 isolate at 6.25 ug/ml after 24 hrs; summary of the method: as §3

## Cc1cc(-c2ccncc2)nc2c(C)cccc12
Trichophyton rubrum [1]
  MIC: 7.8 µg/mL (≈ 33.3 µM)
Nannizzia gypsea
  MIC: 12.5 µg/mL (≈ 53.3 µM)
Trichophyton rubrum [2]
  MIC: 15.6 µg/mL (≈ 66.6 µM)
Trichophyton rubrum [3]
  MIC: 7.8 µg/mL (≈ 33.3 µM)
[4]
  MIC: 7.8 µg/mL (≈ 33.3 µM)
[5]
  MIC: 31.2 µg/mL (≈ 133 µM)
[6]
  MIC: 12.5 µg/mL (≈ 53.3 µM)
Trichophyton rubrum [7]
  MIC: 7.8 µg/mL (≈ 33.3 µM)
Aspergillus flavus
  MIC: > 250 µg/mL
[8]
  MIC: 7.8 µg/mL (≈ 33.3 µM)
Trichophyton rubrum [9]; read-out: MIC
  MIC: 12.5 µg/mL (≈ 53.3 µM)
Trichophyton rubrum [9]; read-out: MIC100
  MIC: 7.8 µg/mL (≈ 33.3 µM)
Aspergillus niger
  MIC: > 250 µg/mL
Saccharomyces cerevisiae
  MIC: > 250 µg/mL
Cryptococcus neoformans [10]
  MIC: > 250 µg/mL
Aspergillus fumigatus
  MIC: > 250 µg/mL
[11]
  MIC: 7.8 µg/mL (≈ 33.3 µM)
[12]
  MIC: 7.8 µg/mL (≈ 33.3 µM)
Candida albicans [13]
  MIC: > 250 µg/mL

## C[C@@H]1[C@H](O)[C@@H](C)/C=C/C=C/C=C/C=C/C=C/C=C/C=C/[C@H](O[C@@H]2O[C@H](C)[C@@H](O)[C@H](N)[C@@H]2O)C[C@@H]2O[C@](O)(C[C@@H](O)C[C@@H](O)[C@H](O)CC[C@@H](O)C[C@@H](O)CC(=O)O[C@H]1C)C[C@H](O)[C@H]2C(=O)O [AMPHOTERICIN B]
Candida tropicalis
  inhibition at 6.25 µg/mL: 100%
Nakaseomyces glabratus
  inhibition at 6.25 µg/mL: 100%
Cryptococcus neoformans [14]
  inhibition at 6.25 µg/mL: 100%
Cryptococcus neoformans [15]
  inhibition at 6.25 µg/mL: 100%
Candida albicans [16]
  inhibition at 6.25 µg/mL: 100%
Aspergillus flavus
  MIC: 0.5 µg/mL (≈ 0.541 µM)
Candida albicans [17]
  inhibition at 6.25 µg/mL: 100%
Cryptococcus neoformans [18]
  inhibition at 6.25 µg/mL: 100%
Cryptococcus neoformans [19]
  inhibition at 6.25 µg/mL: 100%
Candida albicans [20]
  inhibition at 6.25 µg/mL: 100%
Cryptococcus neoformans [21]
  inhibition at 6.25 µg/mL: 100%
Cryptococcus neoformans [22]
  inhibition at 6.25 µg/mL: 100%
Candida albicans [23]
  inhibition at 6.25 µg/mL: 100%
Cryptococcus neoformans [24]
  inhibition at 6.25 µg/mL: 100%
Candida parapsilosis
  inhibition at 6.25 µg/mL: 100%
Cryptococcus neoformans [25]
  inhibition at 6.25 µg/mL: 100%
Aspergillus niger
  MIC: 0.5 µg/mL (≈ 0.541 µM)
Cryptococcus neoformans [26]
  inhibition at 6.25 µg/mL: 100%
Saccharomyces cerevisiae
  MIC: 0.5 µg/mL (≈ 0.541 µM)
Cryptococcus neoformans [10]
  MIC: 0.25 µg/mL (≈ 0.271 µM)
Cryptococcus neoformans [27]
  inhibition at 6.25 µg/mL: 100%
Pichia kudriavzevii
  inhibition at 6.25 µg/mL: 100%
Aspergillus fumigatus
  MIC: 0.5 µg/mL (≈ 0.541 µM)
Cryptococcus neoformans [28]
  inhibition at 6.25 µg/mL: 100%
Candida albicans [29]
  inhibition at 6.25 µg/mL: 100%
Candida albicans [30]
  inhibition at 6.25 µg/mL: 100%
Candida albicans [13]
  MIC: 1 µg/mL (≈ 1.08 µM)

## CC(=O)N1CCN(c2ccc(OCC3COC(Cn4ccnc4)(c4ccc(Cl)cc4Cl)O3)cc2)CC1 (stereo not drawn) [KETOCONAZOLE]
Nannizzia gypsea
  MIC: 0.05 µg/mL (≈ 0.0941 µM)
Candida tropicalis
  inhibition at 6.25 µg/mL: 100%
Nakaseomyces glabratus
  inhibition at 6.25 µg/mL: 100%
Cryptococcus neoformans [14]
  inhibition at 6.25 µg/mL: 100%
Cryptococcus neoformans [15]
  inhibition at 6.25 µg/mL: 100%
[6]
  MIC: 0.025 µg/mL (≈ 0.047 µM)
Candida albicans [16]
  inhibition at 6.25 µg/mL: 100%
Aspergillus flavus
  MIC: 0.5 µg/mL (≈ 0.941 µM)
Candida albicans [17]
  inhibition at 6.25 µg/mL: 100%
Cryptococcus neoformans [18]
  inhibition at 6.25 µg/mL: 100%
Cryptococcus neoformans [19]
  inhibition at 6.25 µg/mL: 100%
Candida albicans [20]
  inhibition at 6.25 µg/mL: 100%
Cryptococcus neoformans [21]
  inhibition at 6.25 µg/mL: 100%
Trichophyton rubrum [9]; read-out: MIC
  MIC: 0.025 µg/mL (≈ 0.047 µM)
Cryptococcus neoformans [22]
  inhibition at 6.25 µg/mL: 100%
Candida albicans [23]
  inhibition at 6.25 µg/mL: 100%
Cryptococcus neoformans [24]
  inhibition at 6.25 µg/mL: 100%
Candida parapsilosis
  inhibition at 6.25 µg/mL: 100%
Cryptococcus neoformans [25]
  inhibition at 6.25 µg/mL: 100%
Aspergillus niger
  MIC: 0.25 µg/mL (≈ 0.47 µM)
Cryptococcus neoformans [26]
  inhibition at 6.25 µg/mL: 100%
Saccharomyces cerevisiae
  MIC: 0.5 µg/mL (≈ 0.941 µM)
Cryptococcus neoformans [10]
  MIC: 0.25 µg/mL (≈ 0.47 µM)
Cryptococcus neoformans [27]
  inhibition at 6.25 µg/mL: 100%
Pichia kudriavzevii
  inhibition at 6.25 µg/mL: 100%
Aspergillus fumigatus
  MIC: 0.125 µg/mL (≈ 0.235 µM)
Cryptococcus neoformans [28]
  inhibition at 6.25 µg/mL: 100%
Candida albicans [29]
  inhibition at 6.25 µg/mL: 100%
Candida albicans [30]
  inhibition at 6.25 µg/mL: 100%
Candida albicans [13]
  MIC: 0.5 µg/mL (≈ 0.941 µM)

## CN(C/C=C/C#CC(C)(C)C)Cc1cccc2ccccc12 [TERBINAFINE]
Trichophyton rubrum [1]
  MIC: 0.012 µg/mL (≈ 0.0412 µM)
Nannizzia gypsea
  MIC: 0.04 µg/mL (≈ 0.137 µM)
Trichophyton rubrum [2]
  MIC: 0.006 µg/mL (≈ 0.0206 µM)
Trichophyton rubrum [3]
  MIC: 0.006 µg/mL (≈ 0.0206 µM)
[4]
  MIC: 0.006 µg/mL (≈ 0.0206 µM)
[5]
  MIC: 0.006 µg/mL (≈ 0.0206 µM)
[6]
  MIC: 0.04 µg/mL (≈ 0.137 µM)
Trichophyton rubrum [7]
  MIC: 0.006 µg/mL (≈ 0.0206 µM)
[8]
  MIC: 0.006 µg/mL (≈ 0.0206 µM)
Trichophyton rubrum [9]; read-out: MIC100
  MIC: 0.01 µg/mL (≈ 0.0343 µM)
[11]
  MIC: 0.006 µg/mL (≈ 0.0206 µM)
[12]
  MIC: 0.006 µg/mL (≈ 0.0206 µM)
